Assay results: PubChem BioAssay
Calls of active or inactive are those of the source.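 Rule for the calls, unless noted: active = compounds giving at least 50% inhibition in the cell-based MKP-3 phosphatase rescue imaging test; inactive = the rest.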

Key:
[1] = inhibitors of TNFa-induced NFkB p65 translocation, primary screen, imaging, HUVEC, MLSMR starter and 10KST1 sets (AID 438;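 active = inhibition above 20% together with a positive visual image hit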;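 note: compound added about 3h40 before a 20 min TNFalpha stimulation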;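 for inhibition: signal is the nuclear over cytoplasmic p65 intensity ratio per well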); details: HUVEC TNFa-induced p65 nuclear translocation; cell count: measured here: nuclei count (cytotoxicity indicator), at 2.08 µM; inhibition: at 2 µM, stronger effect = higher value, 0% TNFa-plus-vehicle, 100% no-TNFa wells
[2] = inhibitors of E-selectin induction by TNFa, primary screen, imaging, HUVEC, immunofluorescence, MLSMR starter and 10KST1 sets (AID 487;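 active = visually confirmed hit in the image check and inhibition above 20%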;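 for inhibition: signal is fraction of cell area covered by stained E-selectin grains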;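 for nuclei count: 100% = median nuclei count of all wells on the same plate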); details: HUVEC TNFalpha-induced E-selectin immunofluorescence imaging, at 2 µM; inhibition: stronger effect = higher value; nuclei count: measured here: cell number, toxicity
[3] = DUSP6 inhibitors restoring Erk phosphorylation by chemical complementation, primary imaging in DUSP6-transfected HeLa (AID 609); details: HeLa MKP-3 transfected, phospho-Erk imaging KS statistic, at 10 µM, cells stimulated with TPA for 15 min;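 for inhibition: phospho-Erk level distribution per well compared with pooled transfected vehicle control wells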
[4] = target: Dual specificity protein phosphatase 6 (Homo sapiens) (UniProt Q16828); assay: as above; details: HeLa MKP-3 transfected, phospho-Erk imaging KS statistic; at 10 µM; stronger effect = higher value; cells stimulated with TPA for 15 min
[5] = target: Voltage-gated potassium channel subunit beta-2 (Rattus norvegicus) (UniProt P62483); assay: KvBeta enzyme negative modulators, primary screen, biochemical, NADPH fluorescence (AID 622;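 active = fluorescence slope higher than the sample average by over 3 SD, cut at about -0.22 in these data, passing the limit was not always enough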;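 note: slope of raw intensity against log time taken from 70 to 1610 s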); details: recombinant KvBeta, 4-cyanobenzaldehyde reduction, at 10 µM, stronger effect = higher value
[6] = target: Voltage-gated potassium channel subunit beta-2 (Rattus norvegicus) (UniProt P62483); assay: KvBeta positive modulators, primary screen, biochemical, NADPH fluorescence (AID 623;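 active = NADPH fluorescence slope more negative than the mean of all samples by about 3 SD, 99.7% confidence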;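 note: fluorescence intensity change per second fitted from 20 to 320 s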); details: Recombinant KvBeta, NADPH fluorescence decrease slope, 10 min; at 10 µM; stronger effect = lower value
[7] = target: Alpha-2C adrenergic receptor (Homo sapiens) (UniProt P18825); assay: modulators of alpha2C/GIRK thallium flux, primary screen, cell-based, HEK293 alpha2C/GIRK1/2 (AID 624;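 active = fluorescence slope after compound addition differing from the mean of all screened samples at 99.7% confidence, in either direction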;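 note: slope of fluorescence ratio to pre-addition baseline per second over 15 to 24 s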); details: thallium flux BTC fluorescence, at 10 µM, actives lie on both sides
[8] = inhibitors of larval lipid processing in zebrafish, primary screen, whole organism, PED6 fluorescence, gall bladder and intestine (AID 686;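 active = a full or partial loss of lipid-probe fluorescence in the fish gall bladder, intestine or both, judged by eye; inactive = no fluorescence loss, or compound toxic to the fish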;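 note: larvae 5 to 7 days old with five fish per well; signal comes from phospholipase A2 cleavage of quenched PED6 carried via bile; overnight exposure to compound and PED6 before scoring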); details: Zebrafish larvae PED6 lipid processing, fluorescence scoring; screened at 20 µM (by protocol)
Method in brief: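 Test system – live zebrafish larvae aged 5-7 days, whole organism · Buffer or medium – E3 fish medium · Reagent – quenched phospholipase substrate PED6, 100 nM final, ingested by larvae · Doses – 20 µM single dose · Incubation – overnight compound and PED6 incubation · Technique – visual fluorescence microscopy scoring of gall bladder, gut · Read-out basis – visual per-well fluorescence inhibition score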

[9] = inhibitors of Chlamydomonas gravitaxis, primary screen, whole organism, Chlamydomonas reinhardtii, WT vs cilia-less mutant, absorbance, 96-well (AID 463189;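 active = inhibition at or above 50% relative to wild type and mutant plate controls; inactive = inhibition below 50%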;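 note: 0% = wild type cc124 cells in DMSO and 100% = ciliumless bld1 mutant cells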); details: OD600 absorbance, 2 days, at 10 µM, stronger effect = higher value
[10] = measured here: cell density z-score
[11] = measured here: nuclear c-Myc green intensity z-score
[12] = measured here: nuclear pErk red intensity z-score, stronger effect = higher value

Dual specificity protein phosphatase 6 (Homo sapiens), sequence (Q16828 whole entry, looked up): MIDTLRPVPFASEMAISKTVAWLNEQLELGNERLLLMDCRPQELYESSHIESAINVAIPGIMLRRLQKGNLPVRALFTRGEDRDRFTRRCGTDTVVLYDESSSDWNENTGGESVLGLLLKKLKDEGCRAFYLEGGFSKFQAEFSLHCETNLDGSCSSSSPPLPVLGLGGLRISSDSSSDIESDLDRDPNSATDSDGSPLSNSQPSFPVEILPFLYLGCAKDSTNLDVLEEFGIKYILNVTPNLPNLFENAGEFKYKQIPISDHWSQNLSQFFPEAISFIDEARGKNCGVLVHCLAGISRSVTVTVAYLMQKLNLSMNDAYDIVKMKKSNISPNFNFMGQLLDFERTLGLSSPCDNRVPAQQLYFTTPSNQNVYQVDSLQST
Voltage-gated potassium channel subunit beta-2 (Rattus norvegicus), sequence (P62483 whole entry, looked up): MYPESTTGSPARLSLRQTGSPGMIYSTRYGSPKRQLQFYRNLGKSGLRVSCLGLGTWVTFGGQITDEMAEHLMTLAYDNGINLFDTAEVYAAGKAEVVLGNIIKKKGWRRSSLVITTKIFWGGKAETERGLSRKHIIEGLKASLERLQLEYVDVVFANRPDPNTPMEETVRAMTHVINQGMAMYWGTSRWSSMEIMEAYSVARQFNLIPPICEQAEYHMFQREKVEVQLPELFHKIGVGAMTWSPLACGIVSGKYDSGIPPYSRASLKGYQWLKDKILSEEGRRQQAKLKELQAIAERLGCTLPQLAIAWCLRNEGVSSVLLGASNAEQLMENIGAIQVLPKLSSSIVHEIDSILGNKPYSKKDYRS
Alpha-2C adrenergic receptor (Homo sapiens), sequence (P18825 whole entry, looked up): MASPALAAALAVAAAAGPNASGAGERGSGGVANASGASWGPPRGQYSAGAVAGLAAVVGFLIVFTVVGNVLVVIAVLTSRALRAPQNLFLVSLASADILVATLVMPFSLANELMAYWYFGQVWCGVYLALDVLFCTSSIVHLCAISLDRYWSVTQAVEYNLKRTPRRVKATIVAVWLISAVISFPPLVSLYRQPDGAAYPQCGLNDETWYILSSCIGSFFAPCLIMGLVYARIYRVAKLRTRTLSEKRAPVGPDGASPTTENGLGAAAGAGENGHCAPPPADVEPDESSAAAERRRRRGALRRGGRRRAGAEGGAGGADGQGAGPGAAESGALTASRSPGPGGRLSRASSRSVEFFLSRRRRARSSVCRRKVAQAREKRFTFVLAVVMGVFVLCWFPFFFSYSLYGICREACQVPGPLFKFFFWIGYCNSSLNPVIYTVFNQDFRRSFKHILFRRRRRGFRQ

SMILES	cell count [1]	inhibition [1]	inhibition [2]	nuclei count [2] [%]	z-score [3, 10]	z-score [3, 11]	z-score [3, 12]	inhibition [4]	fluorescence slope [5]	NADPH fluorescence slope [6]	slope [7]	outcome [8]	inhibition [9]
COC(=O)/C(=C1/Oc2cc(C)oc(=O)c2S1)C(F)(F)F	330	-2.4% (inactive)	-59.5% (inactive)	177	1.64	0.462	0.469	28% (inactive)	-0.427 (inactive)	-0.000106 (inactive)	0.0045 (inactive)	inactive	5.01% (inactive)
ONC(=Nc1ccccc1)C(=Nc1ccccc1)NO	348	-0.3% (inactive)	-28.3% (inactive)	100	1.37	1.46	0.663	17% (inactive)	-0.542 (inactive)	-6e-05 (inactive)	0.00535 (inactive)	inactive	25.5% (inactive)
COc1ccc(-c2c3c([nH]c(=S)c2C#N)CCC3)cc1	527	-5.1% (inactive)	-113% (inactive)	192	-0.0351	1.87	0.16	2.46% (inactive)	-0.314 (inactive)	-4.4e-06 (inactive)	0.00379 (inactive)	inactive	-1.44% (inactive)
CCc1c(C)c(C#N)c2nc3ccccc3n2c1-n1nc(C)cc1C	609	-2.3% (inactive)	-51.2% (inactive)	140	-0.4	1.4	-0.335	7.93% (inactive)	-0.352 (inactive)	-7.9e-05 (inactive)	0.00552 (inactive)	inactive	-13.6% (inactive)
CC(C)CC(=O)Nc1ccccc1N1CCCC1	269	3.1% (inactive)	-24.3% (inactive)	101	-0.814	0.661	-0.804	9.39% (inactive)	-0.396 (inactive)	-1.2e-05 (inactive)	0.0054 (inactive)	inactive	-8.2% (inactive)
CSc1sc(C(=O)O)c2c1C(=O)CCC2	562	-4.6% (inactive)	-163% (inactive)	186	-0.487	1.05	0.511	5.65% (inactive)	-0.486 (inactive)	-0.000199 (inactive)	0.00495 (inactive)	inactive	-9.07% (inactive)
CCn1cc(C(=O)NCCc2ccccc2)c(=O)c2cc(F)c(N3CCN(C)CC3)cc21	483	-8.4% (inactive)	-187% (inactive)	186	-0.562	1.62	1.38	-8.95% (inactive)	-0.321 (inactive)	-1.5e-05 (inactive)	0.00526 (inactive)	inactive	23.3% (inactive)
CCCc1cc(-n2ccnc2C)n2c(nc3ccccc32)c1C#N	536	-42.1% (inactive)	-109% (inactive)	153	-0.822	-0.981	0.35	-15% (inactive)	-0.415 (inactive)	-3.2e-05 (inactive)	0.00567 (inactive)	inactive	4.33% (inactive)
CCOC(=O)C(NC=O)(NC(C)(C)C)C(=O)OCC	520	-16.1% (inactive)	-227% (inactive)	188	-0.692	0.27	0.909	-8.95% (inactive)	-0.493 (inactive)	-5.5e-05 (inactive)	0.00503 (inactive)	inactive	-1.22% (inactive)
Clc1ccc(-c2cn3c(n2)CCC3)cc1	567	-16.9% (inactive)	0.7% (inactive)	171	-1.6	1.21	1.33	-6.86% (inactive)	-0.504 (inactive)	-9.3e-05 (inactive)	0.00501 (inactive)	inactive	3.42% (inactive)
CCOc1cc(CN2CCOCC2)cc(C(C)=O)c1	617	-3.9% (inactive)	-113% (inactive)	110	1.86	1.2	-0.466	15.1% (inactive)	-0.573 (inactive)	-1.5e-05 (inactive)	0.00527 (inactive)	inactive	38.5% (inactive)
COc1ccc(C(=O)/C=C/Nc2cccc(C)n2)cc1OC	553	-2.4% (inactive)	-95.1% (inactive)	164	-1.16	0.461	0.22	-1.12% (inactive)	-0.33 (inactive)	-2.1e-05 (inactive)	0.00813 (inactive)	inactive	-7.36% (inactive)
Cc1ccc2[nH]c3c(N4CCN(Cc5ccccc5)CC4)ncnc3c2c1	328	-7.3% (inactive)	-11.9% (inactive)	148	0.594	0.553	-0.309	10.5% (inactive)	-0.403 (inactive)	-0.000135 (inactive)	0.00442 (inactive)	inactive; toxic	38.4% (inactive)
COC(=O)CC1=C(C(=O)OC)C(c2ccc3c(c2Cl)OCO3)C(C#N)=C(N)O1 (stereo unspecified)	505	-3% (inactive)	-43.9% (inactive)	146	1.11	-0.928	-0.541	15% (inactive)	-0.319 (inactive)	-2.9e-06 (inactive)	0.00617 (inactive)	inactive	21.8% (inactive)
CC(C)Oc1ccc(Cc2c(O)nc(NCCCN(C)C)[nH]c2=O)cc1	383	-15.2% (inactive)	-285% (inactive)	152	-0.061	-1.61	-0.785	-2.07% (inactive)	-0.396 (inactive)	-1e-05 (inactive)	0.00657 (inactive)	inactive	26.1% (inactive)
CCC(=O)OC1=C2C(=Nc3c(c(=O)n(C)c(=O)n3C)C2c2ccccc2)c2ccccc21 (stereo unspecified)	509	-2.9% (inactive)	-57.1% (inactive)	75.2	-0.341	0.242	0.679	1.9e-07% (inactive)	-0.505 (inactive)	-5.2e-05 (inactive)	0.00546 (inactive)	inactive	15.5% (inactive)
CCOC(=O)c1[nH]c2cc3c(cc2c1NC(=O)CN1CCCCC1C)OCO3 (stereo unspecified)	588	-1.8% (inactive)	46.2% (inactive)	167	0.894	-1.11	-0.403	-10.5% (inactive)	-0.229 (inactive)	-2e-05 (inactive)	0.00474 (inactive)	inactive	-2.82% (inactive)
c1ccc(C2=Nn3c(nnc3-c3ccccn3)SC2)cc1	589	-10.9% (inactive)	-79.3% (inactive)	170	-0.434	1.46	1.25	-9.66% (inactive)	-0.412 (inactive)	-0.000132 (inactive)	0.00684 (inactive)	inactive	-6.13% (inactive)
CC(C)N1CC=C2C(C#N)=C(N)C(C#N)(C#N)C(c3ccccc3)C2C1 (stereo unspecified)	535	-3.2% (inactive)	-126% (inactive)	218	0.674	3.57	1.58	68.6% (inactive)	-0.366 (inactive)	-2.3e-05 (inactive)	0.000192 (inactive)	inactive	11.1% (inactive)
Cc1c(CCC#N)c(N2CCCCC2)n2c(nc3ccccc32)c1C#N	547	-20.4% (inactive)	-116% (inactive)	155	0.117	-1.2	-0.217	-6.06% (inactive)	-0.341 (inactive)	-2.7e-05 (inactive)	0.00724 (inactive)	inactive	4.74% (inactive)
Cc1nc(N2CCN(Cc3ccccc3)CC2)c(C#N)c2c1COC(C)(C)C2	686	-5.4% (inactive)	-178% (inactive)	195	0.66	-1.21	0.193	3.66% (inactive)	-0.487 (inactive)	-0.000123 (inactive)	0.00373 (inactive)	inactive	-5.61% (inactive)
COc1ccccc1-n1c(=O)c2c3c(sc2n2c(SC)nnc12)CCC3	612	-29% (inactive)	-100% (inactive)	169	-1.08	-0.0482	1.7	-0.608% (inactive)	-0.367 (inactive)	-5.4e-05 (inactive)	0.00462 (inactive)	inactive	16.5% (inactive)
COc1cccc(C2/C(=C(/O)c3cnn(-c4ccccc4)c3C)C(=O)C(=O)N2CCN(C)C)c1 (stereo unspecified)	510	-2.9% (inactive)	-176% (inactive)	132	0.354	-0.911	0.0449	-8.76% (inactive)	-0.551 (inactive)	-7.2e-05 (inactive)	0.00551 (inactive)	inactive	7.34% (inactive)
CC(=O)c1cc(C#N)c(SCc2ccncc2)nc1C	591	-18.5% (inactive)	40% (inactive)	122	1.87	-0.619	1.67	-2.29% (inactive)	-0.548 (inactive)	-8.8e-06 (inactive)	0.00573 (inactive)	inactive	-20.5% (inactive)
CCOC(=O)CCCCC(=O)NC(CO)C(=O)NC (stereo unspecified)	573	-3.8% (inactive)	-97.8% (inactive)	204	-1.05	1.41	-0.705	22.1% (inactive)	-0.374 (inactive)	-2.1e-05 (inactive)	0.00506 (inactive)	inactive	-2.9% (inactive)
O=c1[nH]c(CN2CCCCC2)nc2c1C1(CCCC1)Cc1ccccc1-2	414	-0.5% (inactive)	-29.1% (inactive)	101	0.73	-0.701	-0.0539	-1.12% (inactive)	-0.233 (inactive)	-8.8e-06 (inactive)	0.00603 (inactive)	inactive	-2.89% (inactive)
Nc1ncnc2nc(SCc3ccccc3)[nH]c12	352	2.1% (inactive)	-52.6% (inactive)	152	-0.893	1.92	0.814	-7.01% (inactive)	-0.432 (inactive)	-0.00013 (inactive)	0.00504 (inactive)	inactive	8.96% (inactive)
